High-throughput results deposited in PubChem BioAssay by Sanford-Burnham Center for Chemical Genomics.
HNF4A DNA FP: change in binding of human HNF4A to DNA, primary screen, biochemical, fluorescence polarization, FITC-DNA. 1 h. activity change, % at 10 µM. 0.3% of 360,000 active; in the data active = activity change above about 30%, passing the limit was not always enough
CSN inh: inhibitors of CSN-mediated cullin deneddylation, primary screen, biochemical, fluorescence polarization, uHTS. COP9 signalosome complex subunit 5 (Homo sapiens), Q92905. 0.38% of 360,000 active. inhibition, % at 12.5 µM. Purified CSN, SCF-Nedd8-OG deneddylation;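 active = pattern-corrected inhibition above about 35%, with an unprinted fluorescence ratio check between 0.5 and 1.5, limit read from the data, passing the limit was not always enough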;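 also: 0% = enzyme with substrate and 100% = substrate without enzyme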
Target sequence (Q92905 whole entry, looked up, one chain of several): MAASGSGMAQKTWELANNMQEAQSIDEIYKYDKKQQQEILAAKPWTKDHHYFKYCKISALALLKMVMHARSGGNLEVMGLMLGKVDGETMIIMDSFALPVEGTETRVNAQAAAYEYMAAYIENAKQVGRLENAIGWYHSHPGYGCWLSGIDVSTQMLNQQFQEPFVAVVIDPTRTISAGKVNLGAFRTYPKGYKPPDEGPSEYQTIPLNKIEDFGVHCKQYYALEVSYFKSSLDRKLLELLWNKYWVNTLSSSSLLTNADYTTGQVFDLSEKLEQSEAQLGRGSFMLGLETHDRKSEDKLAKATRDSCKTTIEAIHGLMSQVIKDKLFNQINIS
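Material: purified human Csn5 enzyme expressed in HEK293T cells / Medium: Tris buffer pH 7.5, NaCl, DTT, Tween-20, trehalose, ovalbumin / Compound dosing: 12.5 µM single point / Schedule: 90 min incubation of compound, enzyme and substrate at room temperature / Signal: fluorescence polarization of the substrate / Control set: no-enzyme wells high, enzyme-with-substrate wells low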
aDG glyco up: activators of alpha-DG glycosylation, primary screen, uHTS, Pro5-aDG cells, AlphaScreen; alpha-DG glycosylation AlphaScreen (IIH6); 0% Pro5, 100% B10-LARGE cell signal; activation, % at 10 µM; 0.22% of 360,000 active;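 active = activation of at least 8% versus controls, or a plate z-score of at least 8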;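 also: Pro5 are CHO cells carrying HIG-tagged alpha-DG that lacks glycosylation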
Rev-erbA mod: modulators of Rev-erb alpha DNA binding, primary screen, biochemical, FITC-DNA, fluorescence polarization, uHTS; activity, % at 10 µM; 0.79% of 370,000 active; Rev-erbα–FITC-DNA binding, 90 min;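 active = activity above about 14%, limit read from the data; passing the limit was not always enough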;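 also: 0% = DMSO wells with 35 nM protein and 100% = DMSO wells with 750 nM protein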
* = called active by the depositor; / = no result shown. Rows were chosen to be rich in hits. Some 1.5% of all compounds tested hit in one or more screens of this group.

SMILES	HNF4A DNA FP	CSN inh	aDG glyco up	Rev-erbA mod
CC(=O)Nc1ccc(OCC(C)CN2CCC(C(O)(c3ccccc3)c3ccccc3)CC2)cc1 (stereo not drawn)	/	/	/	5
CCOC(=O)Nc1nc(-c2ccccc2)c(C(=O)c2ccccc2)s1	1	3	0	2
Nc1c(C(=O)O)sc2nc(-c3ccccc3)c3c(c12)CCCC3	5	10	0	3
Cc1cc2cc3c(cc2nc1SCC(=O)N1c2ccccc2CC1C)OCO3 (stereo not drawn)	3	-2	0	7
COc1ccc(N=NC2=C(O)CC(C)(C)CC2=O)c(OC)c1	51*	31	1	/
Cc1ccc(NC(=O)OCCCN2C(=O)CCC23CCC(C)CC3)cc1C (stereo not drawn)	/	/	/	1
Cc1cc(C)cc(C(=O)OCCN(C)C2CN(Cc3cn(Cc4cccc(F)c4)nn3)S(=O)(=O)C2)c1 (stereo not drawn)	/	/	/	-1
COc1ccc(-c2ccc3c(=O)cc(-c4ccsc4)oc3c2)cn1	63*	104*	0	6
CCCCn1c(O)c(N=Nc2ccccc2O)c2ccccc21	84*	13	0	-4
Cc1cc(/C=C2/SC(=S)N(c3ccc([N+](=O)[O-])cc3)C2=O)c(C)n1-c1cccnc1	11	10	4	-4
C[C@@]12CC(=O)NC1N(C(=O)c1ccccc1)C(c1ccccc1OC(=O)c1ccccc1)C2 (stereo partly drawn)	36*	0	0	-1
O=C(Nc1ccccc1F)c1oc2ccccc2c1NC(=O)C1CC1	0	-4	0	8
CCCCN1CC(COCc2ccccc2)Oc2cccc(F)c2S1(=O)=O (stereo not drawn)	1	-1	0	12
Cc1c(C)c2ccc(OCC(=O)NCc3ccccn3)cc2oc1=O	2	72*	0	-3
CC(C)=CCN1CCN(Cc2coc3ccc(C)cc3c2=O)CC1CCO (stereo not drawn)	51*	-1	0	-5
CC(=O)Nc1ccc(-c2cc(-c3ccccc3)nc(-c3ccccc3)n2)cc1	2	-1	0	13
CC(C)(C)C(=O)OC12CCCN(C1)/C(=C/c1ccc(C#N)cc1)C2 (stereo not drawn)	/	/	/	10
COc1cc(C(=O)N2CCC(NC(=O)C(Cc3ccc(C(C)C)cc3)NC(C)=O)CC2)cc(OC)c1OC (stereo not drawn)	52*	0	0	-2
Cc1cc(-c2ccccc2)[nH]c(=O)c1S(=O)(=O)c1ccccc1	-2	1	0	-2
Cc1ccc(F)cc1C(=O)N(Cc1ccccn1)CC1CCCO1 (stereo not drawn)	/	/	/	10
CC(NC(=O)/C(C#N)=C1\N=C(NC(=O)c2cccs2)c2ccccc21)c1ccccc1 (stereo not drawn)	55*	15	0	6
CNc1cc(OC)c(C(=O)N[C@@H]2CCN(Cc3ccccc3)[C@@H]2C)cc1Cl	/	/	/	-1
CCOC(=O)Cc1csc(NC(=O)c2sc3nc4c(C)cc(C)cc4cc3c2N)n1	40*	4	0	3
COC[C@H]1CCCN1c1ccc2c(c1)O[C@H]1CCN(C1)S2(=O)=O	/	/	/	-1
CN(C)c1ccc(/C=C(/NC(=O)c2ccccc2)C(=O)N2CCCC2)cc1	5	38*	0	4
SMILES	HNF4A DNA FP	CSN inh	aDG glyco up	Rev-erbA mod
CC(=O)Nc1ccc(C(=O)CN2CCN(c3ccccc3)CC2)cc1	19	100*	0	-9
O=C(Cn1c(=O)n(Cc2ccco2)c(=O)c2c3c(sc21)CCCCC3)c1ccccc1	-13	38*	0	-23
COc1ccc(NC(=O)CCn2c(=S)[nH]c3ccccc3c2=O)cc1Cl	42*	15	0	-7
CCCCN1C(=O)N2Cc3ccc(C)cc3C2CS1(=O)=O (stereo not drawn)	/	/	/	3
COc1ccc(CC2CCN(c3ncnc4sccc34)CC2)cc1	/	/	/	-3
O=C(/C=C/c1ccc(Br)cc1)NC(=S)Nc1ccc(S(=O)(=O)Nc2nccs2)cc1	-44	75*	0	-28
CCCCn1c(N)c(S(=O)(=O)c2ccc(C)cc2)c2nc3ccccc3nc21	5	39*	0	3
COc1cc(C=NN2CCN(C(c3ccccc3)c3ccccc3)CC2)cc(OC)c1OC(C)=O	/	/	/	1
COc1ccc(-c2nc(NC(=O)c3ccc(OCC(=O)N4CCOCC4)c(OC)c3)sc2C)cc1	-1	2	0	-1
Cc1cc(NS(=O)(=O)c2ccc(Nc3nc(-c4sc(N)nc4C)cs3)cc2)no1	3	73*	0	/
